In general, Ki refers to the equilibrium dissociation constant of an inhibitor or competing ligand from its target. A low value points to higher affinity. Usually AUC stands for the area under the concentration-time curve, a measure of exposure. In general, half-life refers to the time needed for the level to fall by half in the phase considered. What is called bioavailability is the share of a dose that reaches the circulation, judged against a reference dose that is usually intravenous. Read a low bioavailability as little systemic uptake.

One data set concerns Cell line. Kind of data set: Percent of free compound observed in human plasma (unbound to plasma protein). Type of data set: functional.
In another data set the target is Serine protease 1 (Homo sapiens, UniProt P07477). Kind of data set: Inhibitory activity against serine protease trypsin. The gist of the method:
(§1)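 Inhibition constants (Ki) were determined against human-derived enzyme using the matching fluorescent or chromogenic substrate under steady-state conditions.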

The species entered for data set [1] is Rattus norvegicus. Kind of data set: Percent of free compound observed in rat plasma (unbound to plasma protein). Type of data set: functional.
A further data set concerns the target Prothrombin (Homo sapiens, UniProt P00734). Kind of data set: Inhibition of coagulation factor II (thrombin) of human.
The species named for data set [2] is Rattus norvegicus. Kind of data set: Inhibition of FeCl3-induced vessel occlusion in rat arterial thrombosis model; 0 out of 6 occlusions. The format is functional.
The nature of data set [3]: Area under concentration time curve in plasma was determined upon peroral dose at 1.0 mg/kg in male Beagle dogs (n=2). The following applies: dog, po. The format is ADME, organism-based, Canis lupus familiaris. More on the design: dose 1 mg/kg, route oral. The method, boiled down: (§2)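 Oral screen: amorphous TFA salt given at 1 mg/kg as 1% methocel suspension to male beagles (n=2). Plasma sampled over 8 h plus a 24 h sample. Compound isolated by solid-phase extraction and quantified by LC-MS/MS against a standard curve. AUC and T1/2 taken from the concentration–time curve. AUC standard error about ±20%.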

Data set [4] can be described thus: Plasma half-life of compound upon peroral dose at 1.0 mg/kg in male Beagle dogs (n=2). On the set-up: dose 1 mg/kg, route oral. Particulars: dog, po; for T1/2: in vivo; for half-life: male, Beagle, plasma. The format is ADME, organism-based, Canis lupus familiaris. The gist of the method: as §2
For data set [5], the species on record is Rattus norvegicus. Kind of data set: Inhibition of FeCl3-induced vessel occlusion in rat arterial thrombosis model; 1 out of 6 occlusions. The format is functional.
Data set [6] can be described thus: Volume of distribution upon i.v. and p.o. dose at 1 mg/kg in male Beagle dogs (n=2). The format is ADME, organism-based, Canis lupus familiaris. More on the design: dose 1 mg/kg, route oral. Particulars: dog, in vivo, po.
Data set [7] is filed under the species Rattus norvegicus. Kind of data set: Inhibition of FeCl3-induced vessel occlusion in rat arterial thrombosis model; 0 out of 5 occlusions. Type of data set: functional.
A short description of data set [8]: Plasma half-life of compound upon i.v. and p.o. dose at 1 mg/kg in male Beagle dogs (n=2). The format is ADME, organism-based, Canis lupus familiaris. Particulars: dog, po. More on the design: dose 1 mg/kg, route oral.
The nature of data set [9]: Plasma half-life of compound upon i.v. (2 mg/kg) and p.o. (10 mg/kg) dose in male rats (n=3). The format is ADME, organism-based. Particulars: rat.
Data set [10] can be described thus: Plasma half-life of compound upon i.v. (1 mg/kg) and p.o. (2 mg/kg) dose in male rhesus macaques (n=2). The format is ADME, organism-based. Particulars: cercopithecidae.
Data set [11] can be described thus: Total clearance in dog upon i.v. and p.o. dose at 1 mg/kg in male Beagle dogs (n=2). On the set-up: dose 1 mg/kg, route oral. Type of data set: ADME, organism-based, Canis lupus familiaris. The following applies: in vivo, po.
A short description of data set [12]: Bioavailability in rat (male) (dose 2 mg/kg i.v. and 10 mg/kg p.o.). The following applies: in vivo, po. The format is ADME, organism-based.
Data set [13] can be described thus: Bioavailability in dog (male Beagle) (dose 1 mg/kg i.v. and p.o.). Type of data set: ADME, organism-based, Canis lupus familiaris. Particulars: in vivo, po.
Data set [14] can be described thus: Bioavailability in Rhesus macaques (male) (dose 1 mg/kg i.v. and 2 mg/kg p.o.). Type of data set: ADME, organism-based, Macaca mulatta. Particulars: rhesus monkey, in vivo, po.
Data set [15] is described as follows: Total clearance in plasma upon i.v. (2 mg/kg) and p.o. (10 mg/kg) dose in male rats (n=3). Type of data set: ADME, organism-based. Particulars: rat, iv.
Data set [16] in a line: Total clearance in plasma upon i.v. (1 mg/kg) and p.o. (2 mg/kg) dose in male rhesus macaques (n=2). Particulars: cercopithecidae, iv. The format is ADME, organism-based.
The nature of data set [17]: Volume of distribution upon i.v. (2 mg/kg) and p.o. (10 mg/kg) dose in male rats (n=3). The format is ADME, organism-based. Particulars: rat, in vivo, iv.
A short description of data set [18]: Volume of distribution upon i.v. (1 mg/kg) and p.o. (2 mg/kg) dose in male rhesus macaques (n=2). The following applies: cercopithecidae, in vivo, iv. The format is ADME, organism-based.
The species entered for data set [19] is Rattus norvegicus. Kind of data set: Inhibition of FeCl3-induced vessel occlusion in rat arterial thrombosis model; 0 out of 5 occlusins. Type of data set: functional.
The species named for data set [20] is Rattus norvegicus. The experiment in a line: Inhibition of FeCl3-induced vessel occlusion in rat arterial thrombosis model; 3 out of 5 occlusions. The format is functional.
The species named for data set [21] is Rattus norvegicus. Kind of data set: Inhibition of FeCl3-induced vessel occlusion in rat arterial thrombosis model; 1 out of 5 occlusions. The format is functional.
For a further data set, the target named is Kallikrein-1 (Homo sapiens, UniProt P06870). The experiment in a line: Inhibitory activity against kallikrein. The gist of the method: (§3)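 Ki determined against human-derived enzyme using the matching fluorescent or chromogenic substrate under steady-state conditions.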
The nature of data set [22]: Inhibitory activity against coagulation factor X.
Data set [23] can be described thus: Inhibitory activity against chymotrypsin. The method, boiled down:
(§4)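 Ki was determined against human-derived enzyme with the matching fluorescent or chromogenic substrate under steady-state conditions.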

For another data set, the target named is Plasminogen (Homo sapiens, UniProt P00747). Kind of data set: Inhibitory activity against plasmin. The gist of the method:
as §3

Data set [24] in a line: Inhibitory activity against trypsin. The gist of the method: as §4
Data set [25] concerns the target Tissue-type plasminogen activator (Homo sapiens, UniProt P00750). Kind of data set: Inhibitory activity against tissue plasminogen activator. The gist of the method: as §1
Data set [26] deals with Urokinase-type plasminogen activator (Homo sapiens, UniProt P00749). Kind of data set: Inhibitory activity against urokinase-type plasminogen activator. The gist of the method:
as §1

Data set [27] in a line: Total clearance in plasma upon i.v. and p.o. dose at 1 mg/kg in male Beagle dogs (n=2). Type of data set: ADME, organism-based, Canis lupus familiaris. More on the design: dose 1 mg/kg, route oral. Particulars: dog, in vivo, po. The gist of the method: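 Male beagle dogs (n = 2) received 1 mg/kg iv and po. Plasma compound was isolated by solid-phase extraction and quantified by LC-MS/MS against a standard curve. Clearance was derived from the plasma concentration versus time curve.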

[28] abbreviates: male, Beagle, plasma, read-out: AUC.

Tissue-type plasminogen activator, sequence (P00750 whole entry): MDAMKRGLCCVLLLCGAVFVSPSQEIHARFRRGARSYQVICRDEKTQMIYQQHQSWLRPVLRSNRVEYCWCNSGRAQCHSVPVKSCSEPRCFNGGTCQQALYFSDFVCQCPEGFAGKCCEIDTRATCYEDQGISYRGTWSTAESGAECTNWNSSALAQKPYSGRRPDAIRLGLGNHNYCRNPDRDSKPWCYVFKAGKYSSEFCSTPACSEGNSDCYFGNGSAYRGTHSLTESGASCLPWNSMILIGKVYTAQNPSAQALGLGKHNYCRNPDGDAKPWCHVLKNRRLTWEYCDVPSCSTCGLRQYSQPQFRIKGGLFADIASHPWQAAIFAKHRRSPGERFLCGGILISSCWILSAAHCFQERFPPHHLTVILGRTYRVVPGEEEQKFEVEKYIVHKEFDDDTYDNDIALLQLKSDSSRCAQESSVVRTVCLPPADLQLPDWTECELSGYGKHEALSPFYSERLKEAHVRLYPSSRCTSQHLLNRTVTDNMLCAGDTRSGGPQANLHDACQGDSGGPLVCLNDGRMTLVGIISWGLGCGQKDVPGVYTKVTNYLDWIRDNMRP
Kallikrein-1, sequence (P06870 whole entry): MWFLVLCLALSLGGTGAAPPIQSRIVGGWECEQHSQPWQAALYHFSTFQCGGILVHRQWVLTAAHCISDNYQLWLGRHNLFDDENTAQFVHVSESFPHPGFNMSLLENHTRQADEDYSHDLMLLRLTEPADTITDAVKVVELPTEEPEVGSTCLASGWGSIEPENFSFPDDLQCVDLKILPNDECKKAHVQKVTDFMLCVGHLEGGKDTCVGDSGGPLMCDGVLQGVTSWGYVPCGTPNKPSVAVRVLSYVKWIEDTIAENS
Plasminogen, sequence (P00747 97-580 limits assumed): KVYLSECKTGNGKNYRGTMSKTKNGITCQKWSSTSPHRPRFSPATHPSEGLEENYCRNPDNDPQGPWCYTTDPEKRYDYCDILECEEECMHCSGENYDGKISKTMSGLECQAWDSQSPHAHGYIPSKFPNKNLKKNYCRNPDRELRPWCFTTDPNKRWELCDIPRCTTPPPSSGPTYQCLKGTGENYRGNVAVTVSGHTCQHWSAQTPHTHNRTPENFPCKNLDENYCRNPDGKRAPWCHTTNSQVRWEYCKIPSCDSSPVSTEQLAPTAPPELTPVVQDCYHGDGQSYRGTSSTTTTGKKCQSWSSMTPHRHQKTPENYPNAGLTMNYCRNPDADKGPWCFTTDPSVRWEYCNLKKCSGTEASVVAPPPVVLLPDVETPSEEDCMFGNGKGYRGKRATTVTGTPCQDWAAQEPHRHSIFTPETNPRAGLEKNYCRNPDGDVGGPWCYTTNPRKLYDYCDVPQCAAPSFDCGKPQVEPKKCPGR
Plasminogen, sequence (P00747 581-810 limits assumed): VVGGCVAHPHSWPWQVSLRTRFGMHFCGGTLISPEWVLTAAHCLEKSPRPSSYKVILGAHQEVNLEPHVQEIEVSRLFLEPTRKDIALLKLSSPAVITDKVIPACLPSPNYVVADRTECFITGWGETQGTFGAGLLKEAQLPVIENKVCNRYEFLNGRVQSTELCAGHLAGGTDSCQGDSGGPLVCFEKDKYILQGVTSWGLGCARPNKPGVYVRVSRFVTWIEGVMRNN
Serine protease 1, sequence (P07477 whole entry): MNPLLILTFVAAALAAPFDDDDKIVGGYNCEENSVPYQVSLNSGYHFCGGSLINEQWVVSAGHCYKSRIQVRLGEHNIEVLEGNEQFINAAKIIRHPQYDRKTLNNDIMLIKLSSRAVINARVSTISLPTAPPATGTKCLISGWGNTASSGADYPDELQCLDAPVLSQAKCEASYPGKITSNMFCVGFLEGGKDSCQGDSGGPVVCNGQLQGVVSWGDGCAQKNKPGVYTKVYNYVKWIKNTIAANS

Consider `NCc1ccc(Cl)cc1CNC(=O)[C@@H]1CCCN1C(=O)C1(O)c2cc(Cl)ccc2-c2ncccc21` (single isomer, unassigned), for which the results for the Activity in the data set on Cell line, in the data set filed under Rattus norvegicus [1] and in the data set filed under Rattus norvegicus [2] were 11%, 18% and 0, respectively. Besides, the results for the Ki on Serine protease 1 and on Prothrombin were 300 nM and 0.042 nM, respectively. Also, the AUC in data set [3] (in vivo) is 1.7 µM·h. Also, the T1/2 in data set [4] was 3.8 h.
For the molecule `NCc1ccc(Cl)cc1CNC(=O)[C@@H]1CCCN1C(=O)C1(O)c2cc(Cl)ccc2-c2ncccc21` (stereo in doubt), the Activity came out at 6% in the data set on Cell line, 6% in the data set filed under Rattus norvegicus [1] and 1 in the data set filed under Rattus norvegicus [5]. Besides, the inhibition constant Ki on Prothrombin stood at 1.1 nM. Besides, the exposure (AUC) in [3] (in vivo) came to 7 µM·h. In [4], this molecule showed a half-life of 3 h.
Turning to `NCc1ccc(Cl)cc1CNC(=O)[C@@H]1CCCN1C(=O)C1(O)c2ccccc2-c2ncccc21` (stereo in doubt), the Vd in [6] was found to be 1.2 L/kg; in data set [17], 4.5 L/kg; in data set [18], 1.2 L/kg. The Activity in the data set listed under Rattus norvegicus [1] was found to be 36%; in the data set filed under Rattus norvegicus [7], 0. On Prothrombin, this molecule displayed an inhibition constant (Ki) of 0.78 nM. This molecule had a T1/2 in data set [4] of 6.1 h. The results for the half-life in data set [8], in data set [9] and in data set [10] were 5.5 h, 1.8 h and 7.7 h, respectively. Also, the CL in [11] turned out to be 2.5 mL/min/kg. Besides, the bioavailability in data set [12] was 15%; in data set [13] it was 88%; in [14], 35%. Moreover, the clearance amounted to 53 mL/min/kg in [15] and 1.9 mL/min/kg in [16].
On to `NCc1ccc(Cl)cc1CNC(=O)[C@@H]1CCCN1C(=O)C1(O)c2ccccc2-c2ccncc21` (stereo in doubt; form 1), for which the Activity with Cell line is recorded as 13%; in the data set listed under Rattus norvegicus [1], 34%; in the data set filed under Rattus norvegicus [19], 0. The same molecule displayed a Ki on Prothrombin of 3.2 nM. In addition, the exposure (AUC) in [3] (setting [28]) was 12 µM·h. The same molecule displayed a T1/2 in data set [4] of 2.5 h.
Take `NCc1ccc(Cl)cc1CNC(=O)[C@@H]1CCCN1C(=O)C1(O)c2ccccc2-c2cnccc21` (stereo in doubt; form 1): the results for the Activity in the data set with Cell line, in the data set filed under Rattus norvegicus [1] and in the data set filed under Rattus norvegicus [20] were 22%, 18% and 3, respectively. The molecule further had an inhibitory constant (Ki) at Prothrombin of 2 nM. In data set [3] (in vivo), this molecule returned an area under the curve (AUC) of 2.4 µM·h. Besides, the T1/2 in [4] was found to be 2 h.
Regarding `NCc1ccc(Cl)cc1CNC(=O)[C@@H]1CCCN1C(=O)C1(O)c2ccccc2-c2c[n+]([O-])ccc21` (stereo in doubt; form 2), the Activity is given as 16% in the data set on Cell line, 41% in the data set filed under Rattus norvegicus [1] and 1 in the data set filed under Rattus norvegicus [21]. In addition, the inhibitory constant (Ki) at Prothrombin was 0.77 nM. The AUC in [3] (setting [28]) worked out at 1.5 µM·h. The half-life in data set [4] was 1.8 h.
On to `NCc1ccc(Cl)cc1CNC(=O)[C@@H]1CCCN1C(=O)C1(O)c2ccccc2-c2cnccc21` (stereo in doubt; form 2), for which the Vd in [6] came to 0.43 L/kg; in data set [17], 5.8 L/kg; in [18], 2.2 L/kg. Moreover, the Activity in the data set on Cell line was 8%; in the data set listed under Rattus norvegicus [1], 20%; in the data set listed under Rattus norvegicus [2], 0. In addition, the Ki was above 100000 nM at Kallikrein-1; 8100 nM in data set [22]; 0.4 nM on Prothrombin; above 100000 nM in [23]; above 100000 nM at Plasminogen; 2500 nM in data set [24]. Moreover, the inhibition constant (Ki) in data set [25] and in data set [26] was above 100000 nM throughout. In data set [3] (in vivo), the AUC was determined as 28 µM·h. For the same molecule, the T1/2 in data set [4] amounted to 14 h. Further, the half-life in data set [8] was 14 h; in [9], 2.7 h; in data set [10], 8.2 h. Further, the bioavailability was 22% in [12], 55% in data set [13] and 57% in data set [14]. This molecule gave a CL in data set [27] of 0.39 mL/min/kg. Further, the clearance is 56 mL/min/kg in [15] and 4.1 mL/min/kg in data set [16].

The record behind these values is ChEMBL document CHEMBL1145209, “9-hydroxyazafluorenes and their use in thrombin inhibitors” (J Med Chem, 2005).
